Experimental data as given in ChEMBL document CHEMBL2169805, “The discovery of CCR3/H1 dual antagonists with reduced hERG risk” (Bioorg Med Chem Lett, 2012).
In brackets after ≈: the same amount, converted by molar mass.

Key:
[1] = Oral bioavailability in Sprague-Dawley rat at 1 mg/kg administered using cyclodextrin-meglumine as vehicle; format: ADME, organism-based; conditions: in vivo
[2] = Oral bioavailability in Sprague-Dawley rat at 1 mg/kg administered using 0.1%tween-1%CMC as vehicle; format: ADME, organism-based; conditions: in vivo
[3] = Half life in Sprague-Dawley rat at 1 mg/kg, iv; format: ADME, organism-based; design: dose 1 mg/kg, route intravenous; conditions: in vivo
[4] = Clearance in Sprague-Dawley rat at 1 mg/kg, iv; format: ADME, organism-based; design: dose 1 mg/kg, route intravenous; conditions: in vivo
[5] = Oral bioavailability in dog at 1 mg/kg administered using 0.1%tween-1%CMC as vehicle; format: ADME, organism-based, Canis lupus familiaris; conditions: in vivo
[6] = Volume of distribution at steady state in Sprague-Dawley rat at 1 mg/kg, iv; format: ADME, organism-based; design: dose 1 mg/kg, route intravenous; conditions: in vivo, read-out: Vdss
In short: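 Male Sprague-Dawley rats given a single iv dose, nominal 1 mg/kg, […] in DMA:PEG400:H2O (2:2:1).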

[7] = Solubility of the compound at pH 7.4; format: physicochemical; conditions: buffer
[8] = target: T1, Voltage-gated inwardly rectifying potassium channel KCNH2 (Homo sapiens, UniProt Q12809); test: Inhibition of human ERG expressed in CHO cells by IonworksHT assay; format: cell-based
[9] = target: T2, C-C chemokine receptor type 3 (Homo sapiens, UniProt P51677); test: Binding affinity to human CCR3 receptor expressed in CHOK1 cells by radioligand displacement assay; format: cell-based, CHO-K1
T2 sequence (P51677 whole entry): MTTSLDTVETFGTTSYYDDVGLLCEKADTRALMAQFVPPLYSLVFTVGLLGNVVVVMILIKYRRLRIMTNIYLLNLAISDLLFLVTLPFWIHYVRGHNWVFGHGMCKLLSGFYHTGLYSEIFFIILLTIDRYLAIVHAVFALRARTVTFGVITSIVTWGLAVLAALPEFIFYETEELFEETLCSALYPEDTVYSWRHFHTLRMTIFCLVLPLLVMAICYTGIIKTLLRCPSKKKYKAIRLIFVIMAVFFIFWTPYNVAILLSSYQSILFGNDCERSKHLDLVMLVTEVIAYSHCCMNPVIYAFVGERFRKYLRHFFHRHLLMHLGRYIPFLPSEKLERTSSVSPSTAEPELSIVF

[10] = target: Histamine H1 receptor (Homo sapiens, UniProt P35367); test: Displacement of [3H]pyrilamine from human H1 receptor expressed in CHOK1 cells; format: cell-based, CHO-K1
[11] = target: T1, Voltage-gated inwardly rectifying potassium channel KCNH2
[12] = Oral bioavailability in rat; format: ADME, organism-based; conditions: in vivo
[13] = target: hERG (KCNH2) (Homo sapiens, UniProt Q12809); test: Inhibition of human ERG expressed in HEK293 cells at 10 uM by electrophysiological ion flux assay; format: cell-based; conditions: HEK293 cells expressing human ERG
Chain of hERG (KCNH2) (Q12809 whole entry): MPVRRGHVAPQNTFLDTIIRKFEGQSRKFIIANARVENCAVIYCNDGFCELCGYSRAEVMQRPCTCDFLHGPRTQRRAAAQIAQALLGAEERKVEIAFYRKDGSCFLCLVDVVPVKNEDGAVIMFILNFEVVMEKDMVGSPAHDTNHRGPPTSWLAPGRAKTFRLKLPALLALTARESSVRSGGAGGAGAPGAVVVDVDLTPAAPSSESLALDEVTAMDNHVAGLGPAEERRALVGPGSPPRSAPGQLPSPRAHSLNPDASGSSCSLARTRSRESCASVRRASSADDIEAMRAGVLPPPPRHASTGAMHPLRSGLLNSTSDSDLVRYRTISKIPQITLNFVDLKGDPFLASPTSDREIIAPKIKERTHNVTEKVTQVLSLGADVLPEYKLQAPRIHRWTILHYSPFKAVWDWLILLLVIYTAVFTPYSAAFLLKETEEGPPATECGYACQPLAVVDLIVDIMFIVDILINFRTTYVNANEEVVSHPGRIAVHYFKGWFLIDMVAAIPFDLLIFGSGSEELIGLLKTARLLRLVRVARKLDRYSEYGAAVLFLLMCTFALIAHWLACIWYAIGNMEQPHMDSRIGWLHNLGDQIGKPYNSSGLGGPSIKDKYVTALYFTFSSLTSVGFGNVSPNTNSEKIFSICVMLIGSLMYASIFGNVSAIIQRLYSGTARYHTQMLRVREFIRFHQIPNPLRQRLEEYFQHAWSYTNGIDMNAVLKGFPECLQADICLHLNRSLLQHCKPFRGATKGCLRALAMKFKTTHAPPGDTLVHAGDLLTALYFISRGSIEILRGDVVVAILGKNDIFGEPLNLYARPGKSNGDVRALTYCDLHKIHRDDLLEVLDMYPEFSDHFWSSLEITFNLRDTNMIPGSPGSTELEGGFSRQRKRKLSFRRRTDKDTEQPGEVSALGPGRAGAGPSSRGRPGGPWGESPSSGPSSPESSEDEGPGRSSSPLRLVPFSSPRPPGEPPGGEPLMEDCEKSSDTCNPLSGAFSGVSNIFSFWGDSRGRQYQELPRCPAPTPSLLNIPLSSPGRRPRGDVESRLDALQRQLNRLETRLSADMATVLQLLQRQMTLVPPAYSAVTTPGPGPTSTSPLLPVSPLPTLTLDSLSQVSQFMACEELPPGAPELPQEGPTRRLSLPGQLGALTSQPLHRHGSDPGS

Chain of Histamine H1 receptor (P35367 whole entry): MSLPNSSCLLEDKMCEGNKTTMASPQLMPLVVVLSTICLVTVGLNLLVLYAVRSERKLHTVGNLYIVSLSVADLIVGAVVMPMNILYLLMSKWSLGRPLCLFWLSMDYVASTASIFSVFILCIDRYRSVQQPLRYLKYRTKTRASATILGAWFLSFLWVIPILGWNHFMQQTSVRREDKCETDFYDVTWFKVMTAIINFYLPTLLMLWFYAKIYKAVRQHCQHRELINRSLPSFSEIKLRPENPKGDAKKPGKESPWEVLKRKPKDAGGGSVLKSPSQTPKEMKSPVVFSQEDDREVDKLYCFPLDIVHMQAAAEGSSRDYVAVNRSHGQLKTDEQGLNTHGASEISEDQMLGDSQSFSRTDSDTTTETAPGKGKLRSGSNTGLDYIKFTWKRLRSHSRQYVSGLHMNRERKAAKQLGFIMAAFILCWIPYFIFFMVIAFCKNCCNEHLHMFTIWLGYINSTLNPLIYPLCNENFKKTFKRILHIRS
T1 sequence (Q12809 whole entry): as the sequence (Q12809 whole entry) above

Ki [9] | Ki [10] | Compound | other results
 |  | Cc1ccc(S(=O)(=O)NC(=O)N2CCC(N3CCC(Oc4ccc(Cl)c(Cl)c4)CC3)CC2)cc1 | bioavailability [1]: 44%; bioavailability [2]: 18%; half-life [3]: 2.7 h; clearance [4]: 20 mL/min/kg; bioavailability [5]: 19%; Vd [6]: 2.7 L/kg
 |  | Cc1ccc(S(=O)(=O)[N-]C(=O)N2CCC(N3CCC(Oc4ccc(Cl)c(Cl)c4)CC3)CC2)cc1.[Na+] | solubility [7]: 0.26 µM; bioavailability [2]: 15%; bioavailability [5]: 97%
100 nM | 2.51 nM | Cc1ccc(S(=O)(=O)N(C)C(=O)N2CCC(N3CCC(Oc4ccc(Cl)c(Cl)c4)CC3)CC2)cc1 | IC50 [8]: 316 nM
3.16 nM |  | Cc1c(Cl)ccc(OC2CCN(C3CCN(C(=O)NS(=O)(=O)c4ccc(N(C)C)cc4)CC3)CC2)c1Cl | bioavailability [2]: 82%; IC50 [8]: > 20000 nM; Vd [6]: 2.3 L/kg
79.4 nM | 100 nM | O=C(NS(=O)(=O)N1CCC(N2CCC(Oc3ccc(Cl)c(Cl)c3)CC2)CC1)c1ccccc1 | bioavailability [2]: 100%; Vd [6]: 0.5 L/kg
12.6 nM | 25.1 nM | Cc1c(Cl)ccc(OC2CCN(C3CCN(S(=O)(=O)NC(=O)c4ccccc4)CC3)CC2)c1Cl | bioavailability [2]: 18%; half-life [3]: 1.6 h; clearance [4]: 17 mL/min/kg; Vd [6]: 0.9 L/kg; IC50 [11]: 3980 nM
5010 nM |  | COc1ccc(C(=O)NCCN2CCN(Cc3ccc(Cl)c(Cl)c3)CC2)cc1Cl | 
100 nM |  | COc1cccc(C(=O)NCCN2CCC(Oc3ccc(Cl)c(Cl)c3)CC2)c1 | half-life [3]: 1.8 h
50.1 nM | 7.94 nM | CS(=O)(=O)c1cccc(C(=O)N2CCC(N3CCC(Oc4ccc(Cl)c(Cl)c4)CC3)CC2)c1 | solubility [7]: 0.017 µM (≈ 8.7 ng/mL); half-life [3]: 6.9 h; bioavailability [12]: 50%
10 nM | 25.1 nM | O=C(c1c[nH]c(=O)c2ccccc12)N1CCC(N2CCC(Oc3ccc(Cl)c(Cl)c3)CC2)CC1 | half-life [3]: 4.2 h; bioavailability [12]: 50%
5.01 nM | 25.1 nM | Cc1c(Cl)ccc(OC2CCN(C3CCN(C(=O)c4cccc(S(C)(=O)=O)c4)CC3)CC2)c1Cl | 
251 nM | 100 nM | O=C(O)COc1cccc(C(=O)N2CCC(N3CCC(Oc4ccc(Cl)c(Cl)c4)CC3)CC2)c1 | inhibition at 10 µM [13]: 15%
251 nM | 25.1 nM | O=C(O)c1ccccc1C(=O)N1CCC(N2CCC(Oc3ccc(Cl)c(Cl)c3)CC2)CC1 | 
200 nM | 126 nM | O=C(O)c1cccc(C(=O)N2CCC(N3CCC(Oc4ccc(Cl)c(Cl)c4)CC3)CC2)c1 | IC50 [11]: > 10000 nM
316 nM | 15.8 nM | O=C(c1ccc(-c2nc(=O)o[nH]2)cc1)N1CCC(N2CCC(Oc3ccc(Cl)c(Cl)c3)CC2)CC1 | 
200 nM | 31.6 nM | O=C(c1ccc(-c2nn[nH]n2)cc1)N1CCC(N2CCC(Oc3ccc(Cl)c(Cl)c3)CC2)CC1 | 
79.4 nM | 79.4 nM | O=C(O)CCCS(=O)(=O)c1cccc(C(=O)N2CCC(N3CCC(Oc4ccc(Cl)c(Cl)c4)CC3)CC2)c1 | 
501 nM | 15.8 nM | O=C(O)CCNc1ccccc1C(=O)N1CCC(N2CCC(Oc3ccc(Cl)c(Cl)c3)CC2)CC1 | 
631 nM | > 6310 nM | Cc1ccc(C(=O)N2CCC(N3CC[C@H](Oc4ccc(Cl)c(C)c4Cl)C[C@@H]3C(=O)O)CC2)cc1 | 
2510 nM | > 5010 nM | Cc1ccc(C(=O)N2CCC(N3CC[C@@H](Oc4ccc(Cl)c(C)c4Cl)C[C@H]3C(=O)O)CC2)cc1 | 

Ki [9] | Ki [10] | Compound | other results
398 nM | 200 nM | CS(=O)(=O)c1cccc(C(=O)N2CC[C@@H](N3CCC(Oc4ccc(Cl)c(Cl)c4)CC3)[C@H](C(=O)O)C2)c1 | 
15.8 nM | 31.6 nM | O=C(NS(=O)(=O)c1ccccc1)N1CCC(N2CCC(Oc3ccc(Cl)c(Cl)c3)CC2)CC1 | IC50 [11]: 10000 nM
31.6 nM | 50.1 nM | O=C(NS(=O)(=O)c1ccc(F)cc1)N1CCC(N2CCC(Oc3ccc(Cl)c(Cl)c3)CC2)CC1 | 
7.94 nM | 20 nM | O=C(NS(=O)(=O)c1ccc(Cl)cc1)N1CCC(N2CCC(Oc3ccc(Cl)c(Cl)c3)CC2)CC1 | 
39.8 nM | 20 nM | COc1ccc(S(=O)(=O)NC(=O)N2CCC(N3CCC(Oc4ccc(Cl)c(Cl)c4)CC3)CC2)cc1 | bioavailability [2]: 4%
50.1 nM | 20 nM | CN(C)c1ccc(S(=O)(=O)NC(=O)N2CCC(N3CCC(Oc4ccc(Cl)c(Cl)c4)CC3)CC2)cc1 | 
20 nM | 50.1 nM | Cc1ccccc1S(=O)(=O)NC(=O)N1CCC(N2CCC(Oc3ccc(Cl)c(Cl)c3)CC2)CC1 | bioavailability [2]: 8%; Vd [6]: 2.7 L/kg; IC50 [11]: > 10000 nM
5.01 nM | 50.1 nM | O=C(NS(=O)(=O)c1ccccc1Cl)N1CCC(N2CCC(Oc3ccc(Cl)c(Cl)c3)CC2)CC1 | 
25.1 nM | 20 nM | COc1ccccc1S(=O)(=O)NC(=O)N1CCC(N2CCC(Oc3ccc(Cl)c(Cl)c3)CC2)CC1 | 
31.6 nM | 25.1 nM | CN(C)c1ccccc1S(=O)(=O)NC(=O)N1CCC(N2CCC(Oc3ccc(Cl)c(Cl)c3)CC2)CC1 | 
126 nM | 31.6 nM | Cc1cccc(S(=O)(=O)NC(=O)N2CCC(N3CCC(Oc4ccc(Cl)c(Cl)c4)CC3)CC2)c1 | 
6.31 nM | 7.94 nM | O=C(NS(=O)(=O)c1cccc(Cl)c1)N1CCC(N2CCC(Oc3ccc(Cl)c(Cl)c3)CC2)CC1 | 
100 nM | 20 nM | N#Cc1cccc(S(=O)(=O)NC(=O)N2CCC(N3CCC(Oc4ccc(Cl)c(Cl)c4)CC3)CC2)c1 | 
31.6 nM | 39.8 nM | O=C(NS(=O)(=O)c1cccc(C(F)(F)F)c1)N1CCC(N2CCC(Oc3ccc(Cl)c(Cl)c3)CC2)CC1 | 
25.1 nM | 15.8 nM | Cc1ccc(S(=O)(=O)NC(=O)N2CCC(N3CCC(Oc4ccc(Cl)cc4Cl)CC3)CC2)cc1 | 
0.631 nM | 20 nM | Cc1ccc(S(=O)(=O)NC(=O)N2CCC(N3CCC(Oc4ccc(Cl)c(C)c4Cl)CC3)CC2)cc1 | 
7.94 nM | 25.1 nM | Cc1ccc(S(=O)(=O)NC(=O)N2CCC(N3CCC(Oc4ccc(Cl)cc4C)CC3)CC2)cc1 | bioavailability [2]: 6%; half-life [3]: 0.9 h; clearance [4]: 27 mL/min/kg; Vd [6]: 1.4 L/kg; IC50 [11]: > 10000 nM
126 nM | 126 nM | Cc1ccc(S(=O)(=O)NC(=O)N2CCC(N3CCC(Oc4ccc(Cl)cc4)CC3)CC2)cc1 | 
631 nM | 1000 nM | Cc1ccc(S(=O)(=O)NC(=O)N2CCC(N3CCC(Oc4ccc(F)c(F)c4)CC3)CC2)cc1 | 
158 nM | 50.1 nM | O=C(NS(=O)(=O)Cc1ccccc1)N1CCC(N2CCC(Oc3ccc(Cl)c(Cl)c3)CC2)CC1 | 

Compound | Ki [9] | Ki [10] | other results
O=C(O)CCCCn1nnc(-c2ccc(C(=O)N3CCC(N4CCC(Oc5ccc(Cl)c(Cl)c5)CC4)CC3)cc2)n1 | 398 nM | 39.8 nM | 
